Results pooled from the literature.
Each line is one published result; the experiments were not run side by side.
Target: Interferon-induced, double-stranded RNA-activated protein kinase (EIF2AK2, Homo sapiens, UniProt P19525)

| SMILES | assay | setting | remaining binding |
| --- | --- | --- | --- |
| CC(=O)C1=C(C)N(c2cccc(C(F)(F)F)c2)C(=O)N[C@@H]1c1ccc(C#N)nc1 | cell-free assay, competition with immobilised ligand | 1 µM | 83.4% |
| Cc1cnn2ncc(-c3ccnc(N(C)C)n3)c2c1 | binding | 1 µM | 100% |
| O=C(c1ccc(Nc2nccc(-c3cc4ccccc4s3)n2)cc1)N1CCC(N2CCCC2)CC1 | binding, competition with immobilised ligand | 1 µM | 21% |
| COc1cnc(Nc2cccc(S(N)(=O)=O)c2)nc1N1CCN(c2ccccc2)CC1 | binding, competition with immobilised ligand | 1 µM | 97% |
| O=C(O)c1cc(-c2ccc(C3CCNCC3)cc2)c2ccc(-c3ccc(C(F)(F)F)cc3)cc2c1 | cell-free assay, competition with immobilised ligand | 1 µM | 100% |
| CC1CCCN1c1nccc(-c2cnn3ncccc23)n1 (centres unmarked) | binding | 1 µM | 100% |
| FC(F)(F)Oc1cccc(-c2cnc3ccc(-c4ccncc4)nn23)c1 | cell-free assay, competition with immobilised ligand | 5 µM | 65% |
| COc1cnc(Nc2cccc(S(N)(=O)=O)c2)nc1N1CCN(c2ccccc2)C(=O)C1 | binding, competition with immobilised ligand | 1 µM | 99% |
| Nc1ncc2c(n1)-c1c([nH]c3ccc(C#CC4CC4)cc13)CCCC2 | binding, competition with immobilised ligand | 1 µM | 100% |
| O=C(NCC1CCOCC1)c1n[nH]cc1NC(=O)c1c(F)cccc1F | binding, competition with immobilised ligand | 1 µM | 100% |
| F[C@@H]1CCN(c2nccc(-c3cnn4ncccc34)n2)C1 | binding | 1 µM | 100% |
| CCOC(=O)c1cc2cc(-c3cc(C(=O)NCc4ccc(C(=O)O)cc4)nn3C)ccc2[nH]1 | cell-free assay, competition with immobilised ligand | 0.1 µM | 100% |
| COc1ccnn2ncc(-c3ccnc(N(C)C)n3)c12 | binding | 1 µM | 100% |
| O=C(O)[C@H]1[C@H](Cn2nnc3ccccc3c2=O)CC[C@@H]1C(=O)c1ccc(OCCC2CCOCC2)cc1 | cell-free assay, competition with immobilised ligand | 1 µM | 91% |
| CN(c1nccc(-c2cnn3ncccc23)n1)C1CC1 | binding | 1 µM | 100% |
| O=C(NCc1ncc(C(F)(F)F)cc1Cl)c1ccc2c(c1)C1(CCS(=O)(=O)CC1)[C@@H](C1CC1)N2S(=O)(=O)c1ccc(F)cc1 | cell-free assay, competition with immobilised ligand | 1 µM | 97% |
| O=C(c1ccc(Nc2ncc(Cl)c(-c3cc4ccccc4s3)n2)cc1)N1CCC(N2CCCC2)CC1 | binding, competition with immobilised ligand | 1 µM | 22% |
| CN(C)C(=O)Cn1cc(-c2nc(C3(c4ccc(-c5cnc(N)nc5)cc4)CC3)no2)cn1 | cell-free assay, competition with immobilised ligand | 1 µM | 100% |
| O=C(NCCCN1CCOCC1)c1ccc(Nc2nccc(-c3cc4ccccc4s3)n2)cc1 | binding, competition with immobilised ligand | 1 µM | 64% |
| N[C@H]1CCN(c2nccc(-c3cnn4ncccc34)n2)C1 | binding | 1 µM | 100% |
